Reference: ChEMBL document CHEMBL1795269, “Novel (E)-5-styryl-2,2'-bithiophene derivatives as ligands for β-amyloid plaques” (Eur J Med Chem, 2011)
The source made the active and inactive calls. No cut-off for these calls is given here.

Key:
[1] = Displacement of [125I]-TZDM from amyloid beta 1 to 42 after 2 hrs by gamma counting
Summary of the method: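 Aβ1-42 aggregated at 0.25 mg/mL in pH 7.4 buffer (10 mM sodium phosphate, 1 mM EDTA), 37 °C for 42 h with shaking. Fibrils (28 nM final) mixed with [125I]TZDM and inhibitor (10^-5 to 10^-10 M in EtOH) in PBS (0.2 M, pH 7.4). Incubated 2 h at 37 °C; nonspecific binding taken with 100 nM TZDM. Bound and free separated by vacuum filtration through glass fibre filters, washed with cold PBS containing 10% ethanol, then counted; Ki reported.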

[2] = Octanol-phosphate buffer partition coefficient, log D of the compound at pH 7.4; type: physicochemical
Summary of the method: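 Radiotracer added to premixed n-octanol (3 g) and PBS (0.05 M, pH 7.4; 3 g), and partitioned between the two phases.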

Blood [3] = test: Biodistribution in Kunming mouse blood at 1 uCi, iv after 2 mins by gamma counting; type: ADME, organism-based; conditions: in vivo
Summary of the method: (§1)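 Female normal KunMing mice, about 20 g. [125I]-labelled tracer (1 μCi) in 100 μL saline injected into the tail vein. Mice killed at set times after injection; organs removed, weighed and counted in a gamma counter. %ID/g of wet tissue calculated against diluted aliquots of the injected dose.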

Blood [4] = test: Biodistribution in Kunming mouse blood at 1 uCi, iv after 15 mins by gamma counting; type: ADME, organism-based; conditions: in vivo, 0.25 h; summary of the method: as §1
Blood [5] = test: Biodistribution in Kunming mouse blood at 1 uCi, iv after 30 mins by gamma counting; type: ADME, organism-based; conditions: in vivo, 0.5 h; summary of the method: as §1
Blood [6] = test: Biodistribution in Kunming mouse blood at 1 uCi, iv after 60 mins by gamma counting; type: ADME, organism-based; conditions: in vivo, 1 h; summary of the method: as §1
Blood [7] = test: Biodistribution in Kunming mouse blood at 1 uCi, iv after 120 mins by gamma counting; type: ADME, organism-based; conditions: in vivo, 2 h; summary of the method: as §1
Brain [8] = test: Biodistribution in Kunming mouse brain at 1 uCi, iv after 2 mins by gamma counting; type: ADME, organism-based; conditions: in vivo; summary of the method: as §1
Brain [9] = test: Biodistribution in Kunming mouse brain at 1 uCi, iv after 15 mins by gamma counting; type: ADME, organism-based; conditions: in vivo, 0.25 h; summary of the method: as §1
Brain [10] = test: Biodistribution in Kunming mouse brain at 1 uCi, iv after 30 mins by gamma counting; type: ADME, organism-based; conditions: in vivo, 0.5 h; summary of the method: as §1
Brain [11] = test: Biodistribution in Kunming mouse brain at 1 uCi, iv after 60 mins by gamma counting; type: ADME, organism-based; conditions: in vivo, 1 h; summary of the method: as §1
Brain [12] = test: Biodistribution in Kunming mouse brain at 1 uCi, iv after 120 mins by gamma counting; type: ADME, organism-based; conditions: in vivo, 2 h; summary of the method: as §1
Heart [13] = test: Biodistribution in Kunming mouse heart at 1 uCi, iv after 2 mins by gamma counting; type: ADME, organism-based; conditions: in vivo; summary of the method: as §1
Heart [14] = test: Biodistribution in Kunming mouse heart at 1 uCi, iv after 15 mins by gamma counting; type: ADME, organism-based; conditions: in vivo, 0.25 h; summary of the method: as §1
Heart [15] = test: Biodistribution in Kunming mouse heart at 1 uCi, iv after 30 mins by gamma counting; type: ADME, organism-based; conditions: in vivo, 0.5 h; summary of the method: as §1
Heart [16] = test: Biodistribution in Kunming mouse heart at 1 uCi, iv after 60 mins by gamma counting; type: ADME, organism-based; conditions: in vivo, 1 h; summary of the method: as §1
Heart [17] = test: Biodistribution in Kunming mouse heart at 1 uCi, iv after 120 mins by gamma counting; type: ADME, organism-based; conditions: in vivo, 2 h; summary of the method: as §1
Liver [18] = test: Biodistribution in Kunming mouse liver at 1 uCi, iv after 2 mins by gamma counting; type: ADME, organism-based; conditions: in vivo; summary of the method: as §1
Liver [19] = test: Biodistribution in Kunming mouse liver at 1 uCi, iv after 15 mins by gamma counting; type: ADME, organism-based; conditions: in vivo, 0.25 h; summary of the method: as §1
Liver [20] = test: Biodistribution in Kunming mouse liver at 1 uCi, iv after 30 mins by gamma counting; type: ADME, organism-based; conditions: in vivo, 0.5 h; summary of the method: as §1
Liver [21] = test: Biodistribution in Kunming mouse liver at 1 uCi, iv after 60 mins by gamma counting; type: ADME, organism-based; conditions: in vivo, 1 h; summary of the method: as §1
Liver [22] = test: Biodistribution in Kunming mouse liver at 1 uCi, iv after 120 mins by gamma counting; type: ADME, organism-based; conditions: in vivo, 2 h; summary of the method: as §1
Spleen [23] = test: Biodistribution in Kunming mouse spleen at 1 uCi, iv after 2 mins by gamma counting; type: ADME, organism-based; conditions: in vivo; summary of the method: as §1
Spleen [24] = test: Biodistribution in Kunming mouse spleen at 1 uCi, iv after 15 mins by gamma counting; type: ADME, organism-based; conditions: in vivo, 0.25 h; summary of the method: as §1
Spleen [25] = test: Biodistribution in Kunming mouse spleen at 1 uCi, iv after 30 mins by gamma counting; type: ADME, organism-based; conditions: in vivo, 0.5 h; summary of the method: as §1
Spleen [26] = test: Biodistribution in Kunming mouse spleen at 1 uCi, iv after 60 mins by gamma counting; type: ADME, organism-based; conditions: in vivo, 1 h; summary of the method: as §1
Spleen [27] = test: Biodistribution in Kunming mouse spleen at 1 uCi, iv after 120 mins by gamma counting; type: ADME, organism-based; conditions: in vivo, 2 h; summary of the method: as §1
Lung [28] = test: Biodistribution in Kunming mouse lung at 1 uCi, iv after 2 mins by gamma counting; type: ADME, organism-based; conditions: in vivo; summary of the method: as §1
Lung [29] = test: Biodistribution in Kunming mouse lung at 1 uCi, iv after 15 mins by gamma counting; type: ADME, organism-based; conditions: in vivo, 0.25 h; summary of the method: as §1
Lung [30] = test: Biodistribution in Kunming mouse lung at 1 uCi, iv after 30 mins by gamma counting; type: ADME, organism-based; conditions: in vivo, 0.5 h; summary of the method: as §1
Lung [31] = test: Biodistribution in Kunming mouse lung at 1 uCi, iv after 60 mins by gamma counting; type: ADME, organism-based; conditions: in vivo, 1 h; summary of the method: as §1
Lung [32] = test: Biodistribution in Kunming mouse lung at 1 uCi, iv after 120 mins by gamma counting; type: ADME, organism-based; conditions: in vivo, 2 h; summary of the method: as §1
Kidney [33] = test: Biodistribution in Kunming mouse kidney at 1 uCi, iv after 2 mins by gamma counting; type: ADME, organism-based; conditions: in vivo; summary of the method: as §1
Kidney [34] = test: Biodistribution in Kunming mouse kidney at 1 uCi, iv after 15 mins by gamma counting; type: ADME, organism-based; conditions: in vivo, 0.25 h; summary of the method: as §1
Kidney [35] = test: Biodistribution in Kunming mouse kidney at 1 uCi, iv after 60 mins by gamma counting; type: ADME, organism-based; conditions: in vivo, 1 h; summary of the method: as §1
Kidney [36] = test: Biodistribution in Kunming mouse kidney at 1 uCi, iv after 120 mins by gamma counting; type: ADME, organism-based; conditions: in vivo, 2 h; summary of the method: as §1
Stomach [37] = test: Biodistribution in Kunming mouse stomach assessed per organ at 1 uCi, iv after 2 mins by gamma counting; type: ADME, organism-based; conditions: in vivo; summary of the method: as §1
Stomach [38] = test: Biodistribution in Kunming mouse stomach assessed per organ at 1 uCi, iv after 15 mins by gamma counting; type: ADME, organism-based; conditions: in vivo, 0.25 h; summary of the method: as §1
Stomach [39] = test: Biodistribution in Kunming mouse stomach assessed per organ at 1 uCi, iv after 30 mins by gamma counting; type: ADME, organism-based; conditions: in vivo, 0.5 h; summary of the method: as §1
Stomach [40] = test: Biodistribution in Kunming mouse stomach assessed per organ at 1 uCi, iv after 60 mins by gamma counting; type: ADME, organism-based; conditions: in vivo, 1 h
Stomach [41] = test: Biodistribution in Kunming mouse stomach assessed per organ at 1 uCi, iv after 120 mins by gamma counting; type: ADME, organism-based; conditions: in vivo, 2 h; summary of the method: as §1
Muscle tissue [42] = test: Biodistribution in Kunming mouse muscle at 1 uCi, iv after 2 mins by gamma counting; type: ADME, organism-based; conditions: in vivo; summary of the method: as §1
Muscle tissue [43] = test: Biodistribution in Kunming mouse muscle at 1 uCi, iv after 15 mins by gamma counting; type: ADME, organism-based; conditions: in vivo, 0.25 h; summary of the method: as §1
Muscle tissue [44] = test: Biodistribution in Kunming mouse muscle at 1 uCi, iv after 30 mins by gamma counting; type: ADME, organism-based; conditions: in vivo, 0.5 h; summary of the method: as §1
Muscle tissue [45] = test: Biodistribution in Kunming mouse muscle at 1 uCi, iv after 60 mins by gamma counting; type: ADME, organism-based; conditions: in vivo, 1 h; summary of the method: as §1
Muscle tissue [46] = test: Biodistribution in Kunming mouse muscle at 1 uCi, iv after 120 mins by gamma counting; type: ADME, organism-based; conditions: in vivo, 2 h; summary of the method: as §1
Kidney [47] = test: Biodistribution in Kunming mouse kidney at 1 uCi, iv after 30 mins by gamma counting; type: ADME, organism-based; conditions: in vivo, 0.5 h; summary of the method: as §1
Mus musculus = species on record: Mus musculus; test: Binding affinity to amyloid beta in APP/PS1 transgenic C57 mouse brain cortex at 5 uCi/100 uL after 30 mins by autoradiography; type: tissue-based; conditions: tested as the 125I-labelled form
Summary of the method: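 Deparaffinized transgenic mouse brain sections incubated 30 min at room temperature with [125I]-labelled tracer (5 μCi/100 μL). Washed with saturated Li2CO3 in 40% EtOH for 3 min, then 40% EtOH for 3 min, then rinsed 30 s in water. Plaques checked afterwards by thioflavin-S (1 μM) fluorescence staining of the same sections.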

With `Brc1ccc(/C=C/c2ccc(-c3ccc(Br)s3)s2)cc1` the Ki [1] was 0.22 nM and the inhibition [1] was “Dose-dependent effect”.

With `Ic1ccc(-c2ccc(/C=C/c3ccccc3)s2)s1` the Ki [1] was 0.24 nM and the inhibition [1] was “Dose-dependent effect”.

With `Brc1ccc(-c2ccc(/C=C/c3ccccc3)s2)s1` the Ki [1] was 1.32 nM and the inhibition [1] was “Dose-dependent effect”.

`COc1ccc(/C=C/c2ccc(-c3ccc([125I])s3)s2)cc1` gave a logD [2] of 3.07, a Drug uptake (Blood [3]) of 11.21 % ID/g and a Drug uptake (Blood [4]) of 7.99 % ID/g. The Drug uptake (Blood [5]) was 6.18 % ID/g, the Drug uptake (Blood [6]) was 6.7 % ID/g and the Drug uptake (Blood [7]) was 6.85 % ID/g. For the same compound, the Drug uptake (Brain [8]) was 0.5 % ID/g, the Drug uptake (Brain [9]) was 0.44 % ID/g and the Drug uptake (Brain [10]) was 0.39 % ID/g. It also gave a Drug uptake (Brain [11]) of 0.5 % ID/g, a Drug uptake (Brain [12]) of 0.59 % ID/g and a Drug uptake (Heart [13]) of 5.08 % ID/g. The Drug uptake (Heart [14]) was 6.25 % ID/g, the Drug uptake (Heart [15]) was 5.55 % ID/g and the Drug uptake (Heart [16]) was 5.33 % ID/g. It also gave a Drug uptake (Heart [17]) of 4.18 % ID/g, a Drug uptake (Liver [18]) of 45.73 % ID/g and a Drug uptake (Liver [19]) of 46.86 % ID/g. For the same compound, the Drug uptake (Liver [20]) was 26.91 % ID/g, the Drug uptake (Liver [21]) was 15.74 % ID/g and the Drug uptake (Liver [22]) was 11 % ID/g. The Drug uptake (Spleen [23]) was 9.14 % ID/g, the Drug uptake (Spleen [24]) was 11.2 % ID/g and the Drug uptake (Spleen [25]) was 9.4 % ID/g. For the same compound, the Drug uptake (Spleen [26]) was 6.38 % ID/g, the Drug uptake (Spleen [27]) was 7.21 % ID/g and the Drug uptake (Lung [28]) was 26.17 % ID/g. It also gave a Drug uptake (Lung [29]) of 16.37 % ID/g, a Drug uptake (Lung [30]) of 12.95 % ID/g and a Drug uptake (Lung [31]) of 10.45 % ID/g. The Drug uptake (Lung [32]) was 7.08 % ID/g, the Drug uptake (Kidney [33]) was 4.82 % ID/g and the Drug uptake (Kidney [34]) was 6.61 % ID/g. It also gave a Drug uptake (Kidney [35]) of 6.42 % ID/g, a Drug uptake (Kidney [36]) of 6.33 % ID/g and a Drug uptake (Stomach [37]) of 0.39 %ID. The Drug uptake (Stomach [38]) was 2.6 %ID, the Drug uptake (Stomach [39]) was 5.11 %ID and the Drug uptake (Stomach [40]) was 8.9 %ID. For the same compound, the Drug uptake (Stomach [41]) was 20.22 %ID, the Drug uptake (Muscle tissue [42]) was 1.61 % ID/g and the Drug uptake (Muscle tissue [43]) was 2.23 % ID/g. For the same compound, the Drug uptake (Muscle tissue [44]) was 2.12 % ID/g, the Drug uptake (Muscle tissue [45]) was 3.95 % ID/g and the Drug uptake (Muscle tissue [46]) was 2.83 % ID/g. It also gave a Drug uptake (Kidney [47]) of 5.92 % ID/g.

For `Ic1ccc(/C=C/c2ccc(-c3cccs3)s2)cc1`, the Ki [1] was 0.92 nM, the inhibition [1] was “Dose-dependent effect” and the Activity (Mus musculus) was “Active”.

With `COc1ccc(/C=C/c2ccc(-c3ccc(Br)s3)s2)cc1` the Ki [1] was 0.72 nM and the inhibition [1] was “Dose-dependent effect”.

For `Ic1ccc(/C=C/c2ccc(-c3ccc(I)s3)s2)cc1`, the Ki [1] was 0.63 nM and the inhibition [1] was “Dose-dependent effect”.

For `C(=C\c1ccc(-c2cccs2)s1)/c1ccccc1`, the Ki [1] was 4.78 nM and the inhibition [1] was “Dose-dependent effect”.
